This is a sample that favours compounds with a hit; in the whole collection about 3.7% have one here.
NPY-Y2 antag: NPY-Y2 receptor antagonists, primary screen, cell-based. 140,000 compounds, 0.99% hits. AID 793, 2007. inhibition, % at 2.7 µM. Neuropeptide Y receptor type 2 (Homo sapiens), P49146. NPY-Y2 expressing cells, antagonist mode; in the data active means inhibition above about 17%;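 further: 0% = vehicle with agonist challenge and 100% = reference antagonist with challenge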
Target sequence (P49146 whole entry, looked up): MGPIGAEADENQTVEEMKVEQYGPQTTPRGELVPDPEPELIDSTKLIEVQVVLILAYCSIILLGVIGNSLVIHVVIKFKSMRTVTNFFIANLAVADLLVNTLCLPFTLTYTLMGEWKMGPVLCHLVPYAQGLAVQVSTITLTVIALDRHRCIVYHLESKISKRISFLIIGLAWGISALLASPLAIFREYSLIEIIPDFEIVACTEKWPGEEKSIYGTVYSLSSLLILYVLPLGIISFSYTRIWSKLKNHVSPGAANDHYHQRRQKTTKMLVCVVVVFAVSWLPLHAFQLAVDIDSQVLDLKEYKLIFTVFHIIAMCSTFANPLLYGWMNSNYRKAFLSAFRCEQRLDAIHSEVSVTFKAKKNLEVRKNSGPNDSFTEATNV
Furin inh: human furin inhibitors, primary screen, biochemical, fluorescence intensity | P09958 | purified furin, fluorogenic substrate cleavage | inhibition, % at 20 µM or 30 µM | 220,000 compounds, 0.061% hits | AID 463115, 2010; in the data active means inhibition above about 25%
NPY-Y1 antag: NPY-Y1 receptor antagonists, primary screen, cell-based; inhibition, % at 3.6 µM; Neuropeptide Y receptor type 1 (Homo sapiens), P25929; 200,000 compounds, 1% hits; AID 1040, 2008; HEK293-CNG Y1 cells, membrane potential fluorescence; NPY at EC95, then isoproterenol;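 active means inhibition above the campaign mean inhibition of all tested compounds plus 3 SD, cut at about 20% in these data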;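 further: 0% = DMSO wells given NPY plus isoproterenol and 100% = isoproterenol alone without NPY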
Target sequence (P25929 whole entry, looked up): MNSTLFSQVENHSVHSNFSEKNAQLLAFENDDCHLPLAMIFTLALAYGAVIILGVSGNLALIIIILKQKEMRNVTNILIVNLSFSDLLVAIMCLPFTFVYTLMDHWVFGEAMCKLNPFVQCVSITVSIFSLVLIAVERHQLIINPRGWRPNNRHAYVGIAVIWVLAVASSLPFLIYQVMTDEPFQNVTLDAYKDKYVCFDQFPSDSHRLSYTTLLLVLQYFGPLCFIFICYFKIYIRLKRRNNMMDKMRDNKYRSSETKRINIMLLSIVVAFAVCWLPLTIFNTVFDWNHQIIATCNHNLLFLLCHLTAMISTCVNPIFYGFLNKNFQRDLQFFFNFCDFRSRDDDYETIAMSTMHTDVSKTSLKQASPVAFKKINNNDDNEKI
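Benchmarks – high control isoproterenol alone, low control NPY with isoproterenol · Material – HEK293 Y1/CNG channel cell line · Times – dye 3 h, compound 60 min room temperature, stimulation 45 min · Probe or stimulus – NPY (25 nM), isoproterenol (1 µM), Ro 20-1724 (25 µM) · Evaluation – % inhibition of NPY effect · Signal – fluorescence, membrane potential probe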
NPY1 pot ag: NPY-Y1 receptor potentiators or agonists, primary screen, cell-based | Neuropeptide Y receptor type 1 (Homo sapiens), P25929 | NPY-Y1 expressing cells, potentiator/agonist activation | activation, % at 3.6 µM | 220,000 compounds, 0.37% hits; in the data active means activation above about 33%, passing the limit was not always enough;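 further: cells stimulated with NPY at EC10 then isoproterenol at EC100; 0% = low agonist plus stimulus and 100% = saturating agonist plus stimulus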
NPY-Y2 PAM-ag: NPY-Y2 potentiators or agonists, primary screen, cell-based. Neuropeptide Y receptor type 2 (Homo sapiens), P49146. activation, % at 3.6 µM. cells expressing NPY-Y2, potentiator/agonist read-out. 220,000 compounds, 0.45% hits; in the data active means activation above about 27%;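 further: cells stimulated with NPY near EC25 plus isoproterenol at EC100; 0% = vehicle plus submaximal agonist and 100% = vehicle plus saturating agonist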
KCC2 mod: KCC2 cotransporter modulators, thallium flux, primary screen, cell-based, HEK293 KCC2, FluoZin-2 fluorescence, MLSMR | 190,000 compounds, 2.2% hits | B-score of Tl+ flux slope (higher = more flux/activation; lower = inhibition) at 10 µM | Solute carrier family 12 member 5 (Homo sapiens), Q9H2X9 | KCC2 cells, thallium flux FluoZin-2 fluorescence;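 active means thallium flux slope and its plate-corrected score both differing from the plate sample mean at a set confidence after two filtering rounds, in either direction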;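 further: slope of fluorescence scaled to starting intensity during 10 to 20 s after thallium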
KCC2 secondary: KCC2 modulators in sodium-free buffer, confirmation, cell-based, HEK293 KCC2, thallium flux, secondary assay | FluoZin2 fluorescence; hits give high values | AID 1713, 2009 | shares compounds with KCC2 mod | 3,700 compounds, 15% hits | normalised thallium flux (F/F0 slope) at 10 µM;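 active means thallium flux slope above the same plate's solvent-only control mean plus 3 SD; inconclusive means the two replicate wells disagree; inactive means no significant difference from solvent-only control wells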
KCC2 bumet counter: thallium flux persisting under bumetanide in KCC2 cells, confirmation, counter-screen for KCC2 modulator project, cell-based, HEK293 KCC2, FluoZin2, secondary assay 3; normalized thallium flux at 10 µM; 3,700 compounds, 49% hits; shares compounds with KCC2 mod; AID 1714, 2009; HEK293-KCC2 + bumetanide/ouabain; hits give high values;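 active means thallium entry rate above the same plate's blocked-transporter control wells by more than 3 SD; inconclusive means the two repeat wells disagree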;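 further: raw slope of fluorescence over initial fluorescence between 10 and 20 s after thallium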
KCC2 sec2: KCC2 modulators without ouabain present, confirmation, cell-based, HEK293 KCC2, thallium flux, FluoZin2, secondary assay 2; shares compounds with KCC2 mod; thallium flux FluoZin2 fluorescence; actives lie on both sides; F/F0 rise rate, 10–20 s post-thallium; 3,700 compounds, 23% hits; normalized thallium flux at 10 µM;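 active means thallium flux slope more than 3 SD above or below the plate's solvent-only control mean, mostly below; inconclusive means the two repeat wells disagreed; inactive means no significant shift from solvent-only controls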;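 further: raw slope with 0.1% DMSO as baseline and bumetanide as block control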
HEK counter1: thallium flux modulation in parental HEK cells, confirmation, counter-screen for KCC2 modulator project, cell-based, counterscreen 1 | shares compounds with KCC2 mod | HEK293 parental cells, thallium flux FluoZin2, ouabain; baseline-ratio fluorescence slope, 10–20 s after thallium | thallium flux rate (normalised fluorescence) at 10 µM | 3,700 compounds, 46% hits | AID 1716, 2009;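 active means thallium flux rate significantly above the same plate's solvent-only control wells, beyond their mean plus 3 SD; inconclusive means the two replicate wells gave conflicting results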
KCC2 ouabain: KCC2 inhibitors and activators, ouabain retest, confirmation, HEK-KCC2 cells; shares compounds with KCC2 mod; HEK293-KCC2, thallium flux FluoZin2 fluorescence; bidirectional: low = inhibitor, high = activator; raw Tl+ flux slope (below DMSO = inhibition, above = activation) at 10 µM; 3,700 compounds, 48% hits; AID 1717, 2009;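 active means thallium flux slope beyond 3 SD from same-plate DMSO control mean in most replicates, usually higher, sometimes lower; inconclusive means repeat tests gave conflicting results; inactive means no significant difference from controls in most replicates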;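 further: slope of initial-normalized fluorescence between seconds 10 and 20 after thallium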
HEK counter2: native HEK Tl+ uptake effects, second counter-screen – HEK cells, counterscreen 2, counter-screen for KCC2 modulator project, confirmation; shares compounds with KCC2 mod; HEK293 parental, thallium flux FluoZin-2 fluorescence slope; thallium flux slope at 10 µM; 3,700 compounds, 33% hits; AID 1718, 2009;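 active means thallium flux slope above the same plate's solvent-control mean plus 3 SD in both duplicate wells; inconclusive means duplicate wells that disagreed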;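 further: run without ouabain in cells lacking the KCC2 cotransporter; slope of fluorescence scaled to its starting value between 10 and 20 s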
* hit, by the source's call; ? = inconclusive; . = no result shown.

SMILES | NPY-Y2 antag | Furin inh | NPY-Y1 antag | NPY1 pot ag | NPY-Y2 PAM-ag | KCC2 mod | KCC2 secondary | KCC2 bumet counter | KCC2 sec2 | HEK counter1 | KCC2 ouabain | HEK counter2
CCC(C)(C(=O)NC1CCCCC1)N(Cc1ccco1)C(=O)c1cnccn1 (stereo unspecified) | 8 | -11 | 11 | -15 | -17 | 2.6 | . | . | . | . | . | .
COc1cc(/C=N/NC(=S)Nc2cccc(S(=O)(=O)N(C)C)c2)ccc1O | 0 | -6 | 2 | 8 | 0 | -3.4* | 0.0061 | 0.0071 | 0.029 | 0.0066 | 0.016* | 0.0095
CCOC(=O)Cn1c(=O)oc2cc(S(=O)(=O)NCCc3ccc(C)cc3)ccc21 | 13 | -15 | 3 | -10 | -13 | -0.17 | . | . | . | . | . | .
COCCn1nnnc1C(CC(C)C)N1CCN(C(=O)c2ccco2)CC1 (stereo unspecified) | 4 | -9 | -3 | -1 | 3 | 7.5* | 0.0064 | 0.0046 | 0.032 | 0.0085 | 0.019 | 0.0099
COc1ccc(C(=O)NNC(=S)NC(=O)C(C)(C)C)cc1 | . | -12 | 4 | -2 | 4 | 24* | 0.024* | 0.036* | ? | 0.043* | 0.042* | 0.014*
COCCN(C(=O)CSc1nc2ccccc2c(=O)n1CC(C)C)c1c(N)n(Cc2ccccc2)c(=O)[nH]c1=O | . | -35 | 5 | 6 | 13 | 13* | 0.012* | 0.054* | 0.037 | 0.024* | 0.05* | 0.016*
Cn1c(=O)c2c(nc(CN3CCN(c4ccccc4)CC3)n2CCc2ccccc2)n(C)c1=O | 0 | -15 | 5 | -21 | -15 | -0.27 | . | . | . | . | . | .
CCCC(=O)NC(Nc1c(C)n(C)n(-c2ccccc2)c1=O)C(Cl)(Cl)Cl (stereo unspecified) | . | -14 | 7 | -13 | 8 | 0.045 | . | . | . | . | . | .
Cc1cc2cc(C(c3nnnn3Cc3ccccc3)N3CCc4ccccc43)c(=O)[nH]c2cc1C (stereo unspecified) | 3 | -15 | 0 | -5 | -12 | . | 0.013 | 0.0042 | 0.027 | 0.0072 | 0.014* | 0.01
COc1ccc(OCC(=O)NC(=S)NNC(=O)COc2ccc(Br)cc2Cl)cc1 | . | -10 | 7 | -34 | -16 | 13* | 0.011 | 0.026* | 0.033 | 0.019* | 0.026 | 0.013*
O=C(N/N=C1\C(=O)c2cccc3cccc1c23)c1ccc(O)cc1 | . | -15 | 4 | -6 | 12 | 1.7 | . | . | . | . | . | .
CCc1ccc(NC(=O)c2cc(C)on2)cc1 | 0 | -21 | -2 | 1 | -5 | -0.83 | . | . | . | . | . | .
C/C(=N\NC(=S)NCc1ccccc1)c1ccc(C)o1 | . | -16 | 6 | -24 | 5 | 5.4* | 0.0061 | 0.015* | 0.029 | 0.012* | ? | 0.011
COc1ccc(/C=C/C(=O)NC(=S)NNC(=O)c2c(-c3ccccc3)noc2C)cc1 | 1 | 0 | 2 | 6 | 4 | 7.1* | 0.013* | 0.037* | 0.033 | 0.018* | ? | 0.012*
CC1CN(S(=O)(=O)c2ccc(NC(=O)CCN3C(=O)c4ccccc4C3=O)cc2)CC(C)O1 (stereo unspecified) | 2 | -15 | -5 | -15 | 5 | -3.9* | 0.016 | 0.0045 | 0.029 | 0.0074 | 0.017 | 0.011
Cc1cccc(C)c1OCC(O)CN (stereo unspecified) | 3 | -16 | -3 | -2 | -4 | 0.46 | . | . | . | . | . | .
CCn1c(=O)c2c(n3c(=S)[nH]nc13)-c1ccccc1CC21CCCCC1 | . | -9 | -3 | -10 | 3 | 65* | 0.0072 | 0.07* | ? | 0.06* | 0.059* | 0.034*
CCCCn1c(-c2csc(CC)c2)n[nH]c1=S | 4 | -13 | 3 | -31 | -8 | 14* | 0.012* | 0.054* | 0.034 | 0.022* | 0.044* | 0.012*
Cc1cccc(N2C(=O)CS/C2=N\NC(=O)c2cccnc2)c1C | . | -32 | 1 | 9 | 7 | 1.1 | . | . | . | . | . | .
S=c1[nH]c2ccccc2n2cccc12 | . | -3 | . | -7 | 0 | 22* | 0.017* | 0.087* | ? | 0.028* | 0.048* | 0.018*
CC(C)CN(Cc1cc(=O)oc2cc3c(cc12)CCCC3)CC(C)C | . | -9 | . | 3 | -2 | -0.058 | . | . | . | . | . | .
CCCCCCOc1ccc(N2C(=O)CC(SC(=NCC)NCC)C2=O)cc1 (stereo unspecified) | . | -21 | -2 | -4 | -5 | 0.39 | . | . | . | . | . | .
COc1ccc(/C=C/C(=O)NC(=S)NNC(=O)c2cc(OC)c(OC)c(OC)c2)cc1 | . | -9 | . | 4 | 2 | 4.5* | 0.0094 | ? | 0.032 | 0.0042 | 0.021 | 0.01
CC(=O)c1c(NC(=O)c2ccccc2)[nH]c(-c2ccccc2)nc1=S | . | -15 | -1 | -9 | -4 | 36* | ? | 0.052* | 0.062* | 0.052* | 0.052* | 0.054*
CC(=O)N1CCOCCOCCN(C(C)=O)CCOCC1 | . | -28 | -4 | 15 | 5 | 0.72 | . | . | . | . | . | .
CCCCn1c(SCC(=O)NCc2ccccc2)nc2ccc(N3CCOCC3)cc2c1=O | 1 | -23 | 3 | -1 | -11 | 4* | 0.007 | 0.016* | 0.034 | 0.011* | ? | ?
O=C(NC(=S)Nc1ccc(-c2nc3ncccc3o2)cc1)c1ccccc1F | . | -3 | -1 | -8 | -3 | 4.7* | 0.0081 | 0.013* | 0.033 | 0.011* | ? | 0.011

Compound activity from PubChem.
